Data taken from ChEMBL document CHEMBL2346606, “Inhibitors of the TAM subfamily of tyrosine kinases: synthesis and biological evaluation” (Eur J Med Chem, 2013).

Key:
KB = assay: Growth inhibition of human KB cells at 10 uM after 72 hrs by […] relative to control; assay type: functional; settings: read-out: GI
Outline: (§1)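 KB and Vero cells were grown in D-MEM with 10% FCS and antibiotics under 5% CO2, plated, then dosed 24 h later at 10^-5 M from DMSO (controls 1% DMSO). After 72 h, MTS was added for 3 h at 37 °C and A490 read. Inhibition = (1 − OD treated/OD control) × 100, in triplicate.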

HT-29 = assay: Growth inhibition of human HT-29 cells at 10 uM after 72 hrs by […] assay relative to control; assay type: functional; settings: HT-29, 72 h, read-out: GI
Outline: (§2)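 HT29, MCF7 and PC-3 cells were grown in RPMI, plated, and treated 24 h later with compound in DMSO at 10^-5 M (DMSO controls, 1% final). After 72 h exposure, MTS reagent was added for 3 h at 37 °C and absorbance read at 490 nm. Proliferation inhibition = [1 − OD treated/OD control] × 100, triplicate experiments.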

[1] = Growth inhibition of African green monkey Vero cells at 10 uM after 72 hrs by […] assay relative to control; assay type: cell-based; settings: chlorocebus sabaeus, read-out: GI; outline: as §1
MCF7 = assay: Growth inhibition of human MCF7 cells at 10 uM after 72 hrs by […] assay relative to control; assay type: functional; settings: MCF7, 72 h, read-out: GI; outline: as §2
PC-3 = assay: Growth inhibition of human PC3 cells at 10 uM after 72 hrs by […] assay relative to control; assay type: functional; settings: PC-3, 72 h, read-out: GI; outline: as §2

COc1ncccc1C(=O)Nc1cccc(-c2ncnc3[nH]cnc23)c1
< 10%: inhibition of growth at 10 µM (KB) | inhibition of growth at 10 µM (HT-29) | inhibition at 72 h, 10 µM [1] | inhibition of growth at 10 µM (MCF7) | inhibition of growth at 10 µM (PC-3)

O=C(Nc1ccc(Nc2ncnc3[nH]cnc23)cc1)c1ccccc1F
< 10%: inhibition of growth at 10 µM (KB) | inhibition of growth at 10 µM (HT-29) | inhibition at 72 h, 10 µM [1] | inhibition of growth at 10 µM (MCF7) | inhibition of growth at 10 µM (PC-3)

O=C(Nc1cccc(-c2ncnc3[nH]cnc23)c1)c1cccn(-c2cccc(F)c2)c1=O
< 10%: inhibition of growth at 10 µM (KB) | inhibition of growth at 10 µM (HT-29) | inhibition at 72 h, 10 µM [1] | inhibition of growth at 10 µM (MCF7) | inhibition of growth at 10 µM (PC-3)

COc1ccccc1C(=O)Nc1cccc(-c2ncnc3[nH]cnc23)c1
< 10%: inhibition of growth at 10 µM (KB) | inhibition of growth at 10 µM (HT-29) | inhibition at 72 h, 10 µM [1] | inhibition of growth at 10 µM (MCF7) | inhibition of growth at 10 µM (PC-3)

Cc1cc(C(=O)Nc2cccc(-c3nc4c(Nc5ccc(F)cc5)ncnc4[nH]3)c2)ccc1Br
< 10%: inhibition of growth at 10 µM (KB) | inhibition of growth at 10 µM (HT-29) | inhibition at 72 h, 10 µM [1] | inhibition of growth at 10 µM (MCF7) | inhibition of growth at 10 µM (PC-3)

O=C(Nc1cccc(-c2ncnc3[nH]cnc23)c1)c1ccccc1F
< 10%: inhibition of growth at 10 µM (KB) | inhibition of growth at 10 µM (HT-29) | inhibition at 72 h, 10 µM [1] | inhibition of growth at 10 µM (MCF7) | inhibition of growth at 10 µM (PC-3)

CCN(CC)CCNC(=O)c1c(C)[nH]c(/C=C2\C(=O)Nc3ccc(F)cc32)c1C [SUNITINIB]
< 10%: inhibition of growth at 10 µM (KB) | inhibition of growth at 10 µM (HT-29) | inhibition at 72 h, 10 µM [1] | inhibition of growth at 10 µM (MCF7) | inhibition of growth at 10 µM (PC-3)

COc1ccccc1C(=O)Nc1cccc(-c2nc3c(Nc4cccc(F)c4)ncnc3[nH]2)c1
< 10%: inhibition of growth at 10 µM (KB) | inhibition of growth at 10 µM (HT-29) | inhibition at 72 h, 10 µM [1] | inhibition of growth at 10 µM (MCF7) | inhibition of growth at 10 µM (PC-3)

O=C(Nc1cccc(-c2nc3c(Nc4ccccc4)ncnc3[nH]2)c1)c1ccccc1F
< 10%: inhibition of growth at 10 µM (KB) | inhibition of growth at 10 µM (HT-29) | inhibition at 72 h, 10 µM [1] | inhibition of growth at 10 µM (MCF7) | inhibition of growth at 10 µM (PC-3)

O=C(Nc1ccc(Nc2ncnc3[nH]cnc23)c(F)c1)c1cccn(-c2ccc(F)cc2)c1=O
< 10%: inhibition of growth at 10 µM (KB) | inhibition of growth at 10 µM (HT-29) | inhibition at 72 h, 10 µM [1] | inhibition of growth at 10 µM (MCF7) | inhibition of growth at 10 µM (PC-3)

O=C(Nc1cccc(-c2ncnc3[nH]cnc23)c1)c1cccnc1F
< 10%: inhibition of growth at 10 µM (KB) | inhibition of growth at 10 µM (HT-29) | inhibition at 72 h, 10 µM [1] | inhibition of growth at 10 µM (MCF7) | inhibition of growth at 10 µM (PC-3)
